Source: ChEMBL document CHEMBL1157553, “Synthesis of novel aminoglycosides via allylic azide rearrangement for investigating the significance of 2'-amino group” (2010)
≈ marks a conversion by molar mass, not a printed value.

Experiments:
Staphylococcus aureus [1] = experiment: Antibacterial activity against aminoglycoside-susceptible Staphylococcus aureus ATCC 25923 after 12 to 18 hrs; format: functional
In short: (§1)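 Broth microdilution MIC. Bacteria grown in Trypticase Soy broth at 35 °C for 1–2 h, then diluted with broth to an absorbance of 0.08–0.1 at 625 nm. This suspension was further diluted into broth and dispensed into 96-well plates containing 2-fold serial dilutions of compound. Plates were incubated 12–18 h at 35 °C. MIC is the lowest concentration inhibiting growth, repeated at least three times.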

Pseudomonas aeruginosa = experiment: Antibacterial activity against aminoglycoside-resistant Pseudomonas aeruginosa ATCC 27853 after 12 to 18 hrs; format: functional
In short: (§2)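 Broth microdilution MIC. Bacteria grown in Trypticase Soy broth at 35 °C for 1–2 h, then adjusted to absorbance 0.08–0.1 at 625 nm. This suspension was diluted into 10 mL broth and dispensed into wells, and 2-fold serial dilutions of compound were added. Plates were incubated at 35 °C for 12–18 h. MIC was the lowest concentration inhibiting growth, with at least three repeats.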

Klebsiella pneumoniae [2] = experiment: Antibacterial activity against aminoglycoside-susceptible Klebsiella pneumoniae ATCC 13883 after 12 to 18 hrs; format: functional; in short: as §1
Klebsiella pneumoniae [3] = experiment: Antibacterial activity against aminoglycoside-resistant Klebsiella pneumoniae ATCC 700603 after 12 to 18 hrs
Staphylococcus aureus [4] = experiment: Antibacterial activity against aminoglycoside-resistant Staphylococcus aureus ATCC 33591 after 12 to 18 hrs; format: functional; in short: as §2
Escherichia coli = experiment: Antibacterial activity against aminoglycoside-susceptible Escherichia coli ATCC 25922 after 12 to 18 hrs; format: functional; in short: as §1

Compound	MIC (Staphylococcus aureus [1])	MIC (Escherichia coli)	MIC (Pseudomonas aeruginosa)	MIC (Klebsiella pneumoniae [2])	MIC (Klebsiella pneumoniae [3])	MIC (Staphylococcus aureus [4])
CCCCCCNC(=O)O[C@@H]1[C@@H](OC(=O)NCCCCCC)[C@H](N)C[C@H](N)[C@H]1O[C@@H]1CC[C@H](N)[C@@H](CN)O1	32 µg/mL (≈ 58.7 µM)	125 µg/mL (≈ 229 µM)	16 µg/mL (≈ 29.4 µM)	4 µg/mL (≈ 7.34 µM)	≥ 250 µg/mL	16 µg/mL (≈ 29.4 µM)
NC[C@@H]1CC[C@@H](N)[C@@H](O[C@H]2[C@H](O)[C@@H](O[C@@H]3O[C@H](CO)[C@@H](O)[C@H](O)[C@H]3O)[C@H](N)C[C@@H]2N)O1	125 µg/mL (≈ 276 µM)	64 µg/mL (≈ 141 µM)				
CCCCCCNC(=O)O[C@@H]1[C@@H](O)[C@H](O[C@H]2O[C@H](CN)[C@@H](O)[C@H](O)[C@H]2N)[C@@H](N)C[C@H]1N			64 µg/mL (≈ 142 µM)	16 µg/mL (≈ 35.6 µM)	125 µg/mL (≈ 278 µM)	≥ 250 µg/mL
CCCCCCNC(=O)O[C@@H]1[C@@H](O)[C@H](O[C@H]2O[C@H](CN)CC[C@H]2N)[C@@H](N)C[C@H]1N	125 µg/mL (≈ 299 µM)	≥ 250 µg/mL	16 µg/mL (≈ 38.3 µM)	16 µg/mL (≈ 38.3 µM)	125 µg/mL (≈ 299 µM)	64 µg/mL (≈ 153 µM)
CCCCCCNC(=O)O[C@@H]1[C@@H](O)[C@H](O[C@@H]2CC[C@H](N)[C@@H](CN)O2)[C@@H](N)C[C@H]1N	32 µg/mL (≈ 76.6 µM)	≥ 250 µg/mL	16 µg/mL (≈ 38.3 µM)	16 µg/mL (≈ 38.3 µM)	≥ 250 µg/mL	64 µg/mL (≈ 153 µM)
NC[C@H]1O[C@H](O[C@H]2[C@H](O)[C@@H](O)[C@H](N)C[C@@H]2N)CC[C@@H]1N	64 µg/mL (≈ 220 µM)	≥ 250 µg/mL				
CCCCCCNC(=O)O[C@@H]1[C@@H](OC(=O)NCCCCCC)[C@H](N)C[C@H](N)[C@H]1O[C@H]1O[C@H](CN)[C@@H](O)[C@H](O)[C@H]1N			125 µg/mL (≈ 217 µM)	32 µg/mL (≈ 55.5 µM)	125 µg/mL (≈ 217 µM)	125 µg/mL (≈ 217 µM)
NC[C@@H]1O[C@H](O[C@H]2[C@@H](O)[C@H](O[C@@H]3[C@@H](O)[C@H](N)C[C@H](N)[C@H]3O[C@H]3O[C@H](CN)[C@@H](O)[C@H](O)[C@H]3N)O[C@@H]2CO)[C@H](N)[C@@H](O)[C@@H]1O [FRAMYCETIN]	1 µg/mL (≈ 1.63 µM)	4 µg/mL (≈ 6.51 µM)				
NC[C@H]1O[C@H](O[C@H]2[C@H](O)[C@@H](O[C@H]3O[C@H](CO)[C@@H](O)[C@H](N)[C@H]3O)[C@H](N)C[C@@H]2N)[C@H](O)[C@@H](O)[C@@H]1O [KANAMYCIN]	2 µg/mL (≈ 4.13 µM)	4 µg/mL (≈ 8.26 µM)				
NC[C@H]1O[C@H](O[C@H]2[C@H](O)[C@@H](O)[C@H](N)C[C@@H]2N)[C@H](N)[C@@H](O)[C@@H]1O [NEAMINE]	4 µg/mL (≈ 12.4 µM)	32 µg/mL (≈ 99.3 µM)	64 µg/mL (≈ 199 µM)	2 µg/mL (≈ 6.2 µM)	16 µg/mL (≈ 49.6 µM)	125 µg/mL (≈ 388 µM)

Now from value to compound, other results behind:

MIC (Staphylococcus aureus [1])	MIC (Escherichia coli)	Compound	MIC (Pseudomonas aeruginosa)	MIC (Klebsiella pneumoniae [2])	MIC (Klebsiella pneumoniae [3])	MIC (Staphylococcus aureus [4])
≥ 250 µg/mL	≥ 250 µg/mL	NC[C@H]1O[C@H](O[C@H]2[C@H](O)[C@@H](O[C@@H]3O[C@H](CO)[C@@H](O)[C@H](O)[C@H]3O)[C@H](N)C[C@@H]2N)CC[C@@H]1N				
8 µg/mL (≈ 18.4 µM)	16 µg/mL (≈ 36.7 µM)	C[C@H]1O[C@@H](O[C@@H]2[C@@H](O)[C@H](O[C@@H]3CC[C@H](N)[C@@H](CN)O3)[C@@H](N)C[C@H]2N)[C@H](O)[C@@H](N)[C@@H]1O				
4 µg/mL (≈ 9.18 µM)	16 µg/mL (≈ 36.7 µM)	C[C@H]1O[C@@H](O[C@@H]2[C@@H](O)[C@H](N)C[C@H](N)[C@H]2O[C@H]2O[C@H](CN)CC[C@H]2N)[C@@H](O)[C@@H](O)[C@@H]1N				
125 µg/mL (≈ 287 µM)	125 µg/mL (≈ 287 µM)	C[C@H]1O[C@@H](O[C@@H]2[C@@H](O)[C@H](N)C[C@H](N)[C@H]2O[C@@H]2CC[C@H](N)[C@@H](CN)O2)[C@@H](O)[C@@H](O)[C@@H]1N				
2 µg/mL (≈ 4.75 µM)	4 µg/mL (≈ 9.49 µM)	NC[C@@H]1CC[C@@H](N)[C@@H](O[C@H]2[C@H](O)[C@@H](O[C@@H]3OC[C@@H](O)[C@H](N)[C@H]3O)[C@H](N)C[C@@H]2N)O1				
16 µg/mL (≈ 55.1 µM)	32 µg/mL (≈ 110 µM)	NC[C@@H]1CC[C@@H](N)[C@@H](O[C@H]2[C@H](O)[C@@H](O)[C@H](N)C[C@@H]2N)O1 [GENTAMINE C1A]				
